pIC50: −log10 of the molar value. The source made the active and inactive calls. No cut-off for these calls is given here.
Legend:
[1] = Cytotoxicity against human U373 cells after 72 hrs by MTT assay; assay type: functional, cell-based, U-373MG ATCC; settings: U373 MG
Summary of the method: (§1)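 Cells plated at 10,000 to 40,000 cells/mL, depending on cell type, and incubated 24 h before treatment. Growth was read after 72 h culture with or without compound. MTT reduction to formazan by living cells was read by spectrophotometry at 570 nm with a 630 nm reference. IC50 growth inhibitory concentrations were derived. NHDF and Wi38 are normal human fibroblasts.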

A549 = test: Cytotoxicity against human A549 cells after 72 hrs by MTT assay; assay type: functional, cell-based; settings: A549, 72 h; summary of the method: as §1
PC-3 = test: Cytotoxicity against human PC3 cells after 72 hrs by MTT assay; assay type: functional, cell-based; settings: PC-3, 72 h; summary of the method: as §1
U-373MG ATCC = test: Cytotoxicity against human apoptosis-resistant U373 cells at 5 uM after 2 hrs by computer-assisted phase contrast microscopy; assay type: functional, cell-based
Summary of the method: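 U373 glioblastoma cells were cultured with or without 5 μM compound. Morphology was followed by quantitative computer-assisted phase-contrast videomicroscopy at 100x and 400x magnification over about 2 h after compound addition, to tell cytotoxic from cytostatic effects.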

NHDF = test: Cytotoxicity against human NHDF cells after 72 hrs by MTT assay; assay type: cell-based; summary of the method: as §1
[2] = Cytotoxicity against human WI38 cells after 72 hrs by MTT assay; assay type: cell-based; settings: wi-38, 72 h; summary of the method: as §1

| Structure (SMILES) | pIC50 [1] | pIC50 (A549) | pIC50 (PC-3) | Activity (U-373MG ATCC) | Activity (NHDF) | Activity [2] |
| --- | --- | --- | --- | --- | --- | --- |
| COc1ccc(C2CNC3=C2C(=O)c2c(ccn2S(=O)(=O)c2ccc(C)cc2)C3=O)cc1 (stereo unspecified) | 4.28 | 4.28 | 4.47 |  |  |  |
| COc1ccc(-c2c[nH]c3c2C(=O)c2c(CCN)cn(S(=O)(=O)c4ccc(C)cc4)c2C3=O)cc1 | 5.49 | 5.39 | 5.38 | Active | Toxic | Toxic |
| COc1ccc(-c2c[nH]c3c2C(=O)c2[nH]cc4ccnc-3c24)cc1 | < 4.00 | < 4.00 | < 4.00 |  |  |  |
| COc1ccc(C(O)CNC2=CC(=O)c3c(ccn3S(=O)(=O)c3ccc(C)cc3)C2=O)cc1 (stereo unspecified) | 4.25 | 4.15 | 4.43 |  |  |  |
| COc1ccc(-c2c[nH]c3c2C(=O)c2c(ccn2S(=O)(=O)c2ccc(C)cc2)C3=O)cc1 | 4.32 | 4.38 | 4.32 |  |  |  |
| COc1ccc(-c2c[nH]c3c2C(=O)c2ccn(S(=O)(=O)c4ccc(C)cc4)c2C3=O)cc1 | < 4.00 | 4.11 | 4.61 |  |  |  |
| COc1ccc(-c2c[nH]c3c2C(=O)c2[nH]ccc2C3=O)cc1 | < 4.00 | < 4.00 | < 4.00 |  |  |  |
| COc1ccc(C2CNC3=C2C(=O)c2c4c(cn2S(=O)(=O)c2ccc(C)cc2)CCN=C34)cc1 (stereo unspecified) | 4.52 | 4.59 | 4.69 |  |  |  |
| COc1ccc(C2CNC3=C2C(=O)c2ccn(S(=O)(=O)c4ccc(C)cc4)c2C3=O)cc1 (stereo unspecified) | 4.33 | 4.45 | 4.43 |  |  |  |
| O=C1c2[nH]cc3c2C(=NCC3)c2[nH]cc(-c3ccc(O)cc3)c21 | 4.21 | 4.45 | 4.20 |  |  |  |
| COc1ccc(-c2c[nH]c3c2C(=O)c2c(c(CCN)cn2S(=O)(=O)c2ccc(C)cc2)C3=O)cc1 | 5.07 | 4.95 | 4.50 |  | Non-toxic | Non-toxic |
| COc1ccc(-c2c[nH]c3c2C2=NCCc4cn(S(=O)(=O)c5ccc(C)cc5)c(c42)C3=O)cc1 | 4.24 | 4.81 | < 4.00 |  |  |  |
| COc1ccc(-c2c[nH]c3c2C2=NCCc4c[nH]c(c42)C3=O)cc1 | < 4.00 | < 4.00 | < 4.00 |  |  |  |
| COc1ccc(C2CNC3=C2C2=NCCc4cn(S(=O)(=O)c5ccc(C)cc5)c(c42)C3=O)cc1 (stereo unspecified) | 4.74 | 5.01 | 4.69 |  |  |  |
| COc1ccc(-c2c[nH]c3c2C(=O)c2c4c(cn2S(=O)(=O)c2ccc(C)cc2)CCN=C34)cc1 | 4.38 | 5.51 | < 4.00 |  |  |  |
| COc1ccc(C2C=NC3=C2C(=O)c2cc[nH]c2C3=O)cc1 (stereo unspecified) | 5.12 | 5.11 | < 4.00 |  |  |  |
| COc1ccc(-c2c[nH]c3c2-c2nccc4c[nH]c(c24)C3=O)cc1 | 4.01 | 4.09 | 4.05 |  |  |  |
| O=C1c2cc[nH]c2C(=O)c2c(-c3ccc(O)cc3)c[nH]c21 | 4.43 | 4.13 | < 4.00 |  |  |  |
| O=C1C2=C(N=CC2c2ccc(O)cc2)C(=O)c2[nH]ccc21 (stereo unspecified) | < 4.00 | < 4.00 | < 4.00 |  |  |  |
| COc1ccc(C(O)CNC2=CC(=O)c3ccn(S(=O)(=O)c4ccc(C)cc4)c3C2=O)cc1 (stereo unspecified) | 4.53 | < 4.00 | < 4.00 |  |  |  |
| O=C1c2[nH]cc3c2C(=NCC3)c2c(-c3ccc(O)cc3)c[nH]c21 [TSITSIKAMMAMINE A] | 4.74 | 4.81 | 4.64 |  |  |  |
| COc1ccc(-c2c[nH]c3c2C(=O)c2[nH]cc4c2C3=NCC4)cc1 | 5.39 | 4.42 | 4.25 |  |  |  |
